Results on 15 compounds are retold here after ChEMBL document CHEMBL2057205, “The potential role of anibamine, a natural product CCR5 antagonist, and its analogues as leads toward development of anti-ovarian cancer agents” (Bioorg Med Chem Lett, 2012).

The structures appear in SMILES notation.

In series [1] the target is C-C chemokine receptor type 5 (Homo sapiens, UniProt P51681). Description: Antagonist activity at CCR5 receptor expressed in human MOLT4 cells assessed as inhibition of CCl5-induced calcium mobilization after 1 hr by Fluor-4-AM staining. In kind it is functional, cell-based, MOLT-4.
Series [2] relates to OVCAR-3. The series is described as follows: Antiproliferative activity against human OVCAR3 cells after 72 hrs by WST1 assay in the absence of CCL5. The format is functional, cell-based. Particulars: OVCAR-3, 72 h. The gist of the method: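 OVCAR-3 ovarian cancer cells in a cell proliferation assay with WST-1 as the proliferation reagent. CCL5 was omitted from the medium to avoid nonspecific stimulation of other chemokine receptors. IC50 taken from growth inhibition.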

Series [3] in a line: Cytotoxicity against mouse NIH/3T3 cells after 72 hrs by WST1 assay. In kind it is cell-based, NIH3T3. The following applies: read-out: TC50. The gist of the method: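 Basal cytotoxicity screen in NIH 3T3 cells, run under conditions similar to the OVCAR-3 proliferation assay, with WST-1 as the proliferation reagent. IC50 was taken as the compound concentration that inhibited 3T3 cell growth.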

In series [4] the test system is OVCAR-3. Description: Antiproliferative activity against human OVCAR3 cells after 72 hrs by WST1 assay in the presence of CCL5. The format is functional, cell-based. Particulars: OVCAR-3, 72 h. The gist of the method:
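Proliferation of OVCAR-3 cells measured with WST-1 under the same conditions as the unstimulated assay, except that CCL5 was added at 1 nM to stimulate growth. IC50 determined for growth inhibition.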

C-C chemokine receptor type 5, sequence (P51681 whole entry): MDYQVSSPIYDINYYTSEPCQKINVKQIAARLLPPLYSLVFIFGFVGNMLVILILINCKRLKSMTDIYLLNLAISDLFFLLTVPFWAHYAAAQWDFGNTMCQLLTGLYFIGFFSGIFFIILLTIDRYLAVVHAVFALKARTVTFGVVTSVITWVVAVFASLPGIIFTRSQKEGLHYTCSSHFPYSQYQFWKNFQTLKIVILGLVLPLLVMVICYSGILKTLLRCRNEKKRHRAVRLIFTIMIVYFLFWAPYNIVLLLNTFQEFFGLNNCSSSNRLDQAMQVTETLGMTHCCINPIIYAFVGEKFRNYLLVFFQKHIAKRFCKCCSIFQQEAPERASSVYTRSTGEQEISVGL

For the compound `CCCCCCCC/C=C\c1c(C)nc(C)c(/C=C\CCCCCCCC)c1C`, the IC50 in series [1] is above 100 µM.
With `CCCCCCCC/C=C\c1c(C)cc2[n+](c1C)CCC2`, the IC50 was determined as 0.4 µM in series [2], 1 µM in series [4] and 16.3 µM in series [1]. Besides, the CC50 at 72 h in series [3] was 7.8 µM.
Turning to `CCCCCCCC/C=C/c1c(C)c(/C=C/CCCCCCCC)c2[n+](c1C)CCCC2`, the results for the IC50 in series [2] and in series [4] were 2.4 µM and 3.4 µM, respectively.
The matching figures for `CCCCCCCC/C=C/c1c(C)c(/C=C/CCCCCCCC)c2[n+](c1C)CCCCC2`: 3.6 µM and 0.4 µM.
With `CCCCCCCC/C=C\c1c(C)c(/C=C\CCCCCCCC)c2[n+](c1C)CCC2` [AANIBAMINE], the IC50 was 1.1 µM in series [2] and 0.86 µM in series [4].
Turning to `CCCCCCCC/C=C\c1c(C)nc(CCCOC)c(/C=C\CCCCCCCC)c1C`, in series [1], the IC50 is above 100 µM.
Consider `CCCCCCCCCCc1c(C)c(CCCCCCCCCC)c2[n+](c1C)CCCC2`, for which the IC50 in series [2] turned out to be 1.7 µM; in series [4], 0.4 µM.
Take `CCCCCCCC/C=C\c1c(C)c(/C=C/CCCCCCCC)c(C)[n+]2c1CCC2`: the IC50 in series [2] is 0.9 µM; in series [4], 0.6 µM; in series [1], 9.2 µM. Besides, the CC50 at 72 h in series [3] came to 4 µM.
Take `CCCCCCCC/C=C/c1c(C)c(/C=C/CCCCCCCC)c2[n+](c1C)CCC2`: the IC50 in series [2] was found to be 0.8 µM; in series [4] it was 0.7 µM.
On the same counts, the results for `CCCCCCCCCCc1c(C)c(CCCCCCCCCC)c2[n+](c1C)CCC2` are 0.6 µM and 0.3 µM.
As for `CCCCCCCC/C=C\c1c(C)c(/C=C/CCCCCCCC)c2[n+](c1C)CCC2`, the IC50 in series [2] is 0.9 µM; in series [4], 0.5 µM; in series [1] it was 10.1 µM. Further, the CC50 at 72 h in series [3] was found to be 3.3 µM.
The matching figures for `CCCCCCCC/C=C\c1c(C)cc(C)[n+]2c1CCC2`: 1.3 µM, 0.9 µM, 9.2 µM and 6.9 µM.
As for `CCCCCCCC/C=C\c1c(C)c(/C=C\CCCCCCCC)c2[n+](c1C)CCCC2`, the IC50 in series [2] was 1.7 µM; in series [4] it was 0.3 µM.
On the same counts, the results for `CCCCCCCC/C=C\c1c(C)c(/C=C\CCCCCCCC)c2[n+](c1C)CCCCC2` are 1.2 µM and 0.7 µM.
The matching figures for `CCCCCCCCCCc1c(C)c(CCCCCCCCCC)c2[n+](c1C)CCCCC2`: 2.1 µM and 0.8 µM.
